Results taken from ChEMBL document CHEMBL4732272, “Remodelin Is a Cryptic Assay Interference Chemotype That Does Not Inhibit NAT10-Dependent Cytidine Acetylation” (ACS Med Chem Lett, 2021).
Calls of active or inactive are those of the source. No cut-off for these calls is given here.

Assays:
[1] = system: K562; experiment: Covalent protein binding in human K562 cells by rhodamine azide based fluorescence analysis; format: functional, cell-based; settings: dose 10-100 µM
Outline: (§1)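 K562 cancer cell lysates incubated with clickable probes across a dose range (down to 10 μM), then click-labelled with rhodamine azide to visualise proteome labelling; competition run with remodelin added.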

[2] = target: T1, RNA cytidine acetyltransferase (Homo sapiens) (UniProt Q9H0A0); experiment: Stabilization of full length recombinant NAT10 (unknown origin) by DSLS based analysis
T1 sequence (whole entry): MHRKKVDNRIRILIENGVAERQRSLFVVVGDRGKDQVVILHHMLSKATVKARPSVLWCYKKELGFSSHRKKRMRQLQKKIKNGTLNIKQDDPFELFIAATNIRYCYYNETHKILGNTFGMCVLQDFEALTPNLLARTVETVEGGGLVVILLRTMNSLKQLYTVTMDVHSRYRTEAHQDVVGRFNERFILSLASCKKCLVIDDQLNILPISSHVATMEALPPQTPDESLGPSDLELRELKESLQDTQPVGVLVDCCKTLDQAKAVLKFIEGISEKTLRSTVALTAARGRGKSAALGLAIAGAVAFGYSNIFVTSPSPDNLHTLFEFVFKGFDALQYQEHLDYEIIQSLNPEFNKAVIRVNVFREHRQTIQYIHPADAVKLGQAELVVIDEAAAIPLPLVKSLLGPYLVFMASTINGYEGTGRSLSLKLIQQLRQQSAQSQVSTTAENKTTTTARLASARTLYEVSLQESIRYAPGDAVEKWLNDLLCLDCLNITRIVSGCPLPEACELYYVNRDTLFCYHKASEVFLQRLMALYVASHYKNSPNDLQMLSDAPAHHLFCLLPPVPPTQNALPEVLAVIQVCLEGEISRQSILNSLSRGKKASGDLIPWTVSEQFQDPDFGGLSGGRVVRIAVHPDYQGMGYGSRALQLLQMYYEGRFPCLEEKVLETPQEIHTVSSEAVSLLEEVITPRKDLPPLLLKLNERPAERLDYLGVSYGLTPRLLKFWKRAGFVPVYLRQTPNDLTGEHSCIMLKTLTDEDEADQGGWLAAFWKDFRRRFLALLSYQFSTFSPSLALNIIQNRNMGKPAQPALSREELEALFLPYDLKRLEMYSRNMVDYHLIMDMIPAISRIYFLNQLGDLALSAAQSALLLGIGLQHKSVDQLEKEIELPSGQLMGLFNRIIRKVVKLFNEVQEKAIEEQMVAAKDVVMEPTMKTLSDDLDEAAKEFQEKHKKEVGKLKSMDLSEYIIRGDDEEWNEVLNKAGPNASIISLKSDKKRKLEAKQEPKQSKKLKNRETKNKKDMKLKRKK
Outline: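 Full-length recombinant NAT10 thermal stability measured by differential static light scattering with ATP, acetyl-CoA or remodelin added.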

[3] = target: T1, RNA cytidine acetyltransferase (Homo sapiens); experiment: Binding affinity to recombinant NAT10 acetyltransferase domain (494 to 753 residues) (unknown origin) by isothermal titration calorimetry
Outline: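 Recombinant NAT10 acetyltransferase domain (residues 494–753) titrated with acetyl-CoA or remodelin by isothermal titration calorimetry.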

[4] = Thiol-reactivity using La antigen containing reactive cysteine C232 and C245 in presence of DTT by ALARM NMR analysis; format: ADME
[5] = target: T1, RNA cytidine acetyltransferase (Homo sapiens); experiment: Inhibition of NAT10-catalyzed RNA cytidine acetylation in human HeLa cells assessed as decrease in ac4C level at 10 to 50 uM after 48 hrs by LC-MS assay; format: cell-based; settings: dose 10-50 µM
Outline: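 Wild-type cells treated with remodelin for 48 h; RNA ac4C levels quantified by LC-MS, with CRISPR-Cas9 NAT10 disruption as comparator.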

[6] = target: T1, RNA cytidine acetyltransferase (Homo sapiens); experiment: Inhibition of NAT10-catalyzed RNA cytidine acetylation in human HeLa cells assessed as decrease in ac4C level at 50 uM after 48 hrs by Northern blot assay; format: cell-based
Outline: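 Following 48 h remodelin treatment, RNA probed by dot blot or Northern blot with an anti-ac4C antibody.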

[7] = target: T1, RNA cytidine acetyltransferase (Homo sapiens); experiment: Inhibition of NAT10-catalyzed RNA cytidine acetylation in human HeLa cells assessed as decrease in ac4C at helix 34 of 18S rRNA at 50 uM after 4 days by UV-HPLC analysis; format: cell-based; settings: time 4.0 day
Outline: (§2)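 Helix 34 and helix 45 ac4C of 18S rRNA analysed […] by UV-HPLC after cells were treated with remodelin at 50 μM for 4 d; NAT10 KD cells served as comparator.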

[8] = target: T1, RNA cytidine acetyltransferase (Homo sapiens); experiment: Inhibition of NAT10-catalyzed RNA cytidine acetylation in human HeLa cells assessed as decrease in ac4C at helix 45 of 18S rRNA at 50 uM after 4 days by UV-HPLC analysis; format: cell-based; settings: time 4.0 day; outline: as §2
[9] = Stability of the light-protected compound in aqueous buffer measured for 7 days; format: physicochemical; settings: 168 h, time 7 day
Outline: (§3)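 Remodelin solutions followed over time: in aqueous buffer kept from light for 7 days; in DMSO monitored for darkening colour and new aromatic NMR resonances.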

[10] = Stability of the compound in DMSO-d6 solution assessed as discoloration to dark brown colour in presence of light; format: physicochemical; outline: as §3
[11] = Stability of the compound in DMSO-d6 solution assessed as drug degradation measured after 24 hrs by NMR analysis; format: physicochemical
[12] = Thiol reactivity with CoA at 1 to 50 uM measured after 30 mins by DACM thiol consumption assay; format: ADME; settings: 0.5 h, dose 1-50 µM
[13] = Redox activity of the compound assessed as H2O2 producion at 250 uM by horseradish peroxidase-phenol red counter screen based assay; format: physicochemical
[14] = Redox activity of the compound assessed as H2O2 production at 250 uM in presence of DTT by horseradish peroxidase-phenol red counter screen based assay; format: physicochemical
[15] = Aggregation property of the compound assessed as detergent sensitive inhibition of beta-lactamase AmpC at 33 to 100 uM; format: physicochemical; settings: dose 33-100 µM
[16] = Aggregation property of peptides assessed as colloidal aggregate formation at 25 uM by dynamic light scattering analysis; format: physicochemical
[17] = target: T1, RNA cytidine acetyltransferase (Homo sapiens); experiment: Inhibition of NAT10-catalyzed RNA cytidine acetylation in human HeLa cells assessed as decrease in ac4C level at 10 to 50 uM after 24 to 48 hrs by dot blot assay; format: cell-based; settings: dose 10-50 µM, time 24-48 hrs
[18] = target: T1, RNA cytidine acetyltransferase (Homo sapiens); experiment: Inhibition of NAT10-catalyzed RNA cytidine acetylation in human HeLa cells assessed as decrease in ac4C at helix 45 of 18S rRNA at 50 uM after 48 hrs by nucleotide resolution sequencing analysis; format: cell-based
Outline: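 Helix 45 of 18S rRNA (C1842) read by nucleotide-resolution ac4C sequencing after 50 μM remodelin for 48 h; C→T change at the site scored as ac4C present, no mutation as loss; NAT10 KD as comparator.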

[19] = target: Tubulin (Homo sapiens) (UniProt P68371+Q9H4B7+P0DPH7+P68366+Q13509+Q71U36+P04350+Q3ZCM7+P07437+P68363+Q9BQE3+Q6PEY2+Q13885+Q9BVA1+Q9BUF5); experiment: Induction of tubulin acetylation in human HEK293T cells at 10 to 50 uM measured after 48 hrs by western blot analysis; format: cell-based; settings: dose 10-50 µM
[20] = system: K562; experiment: Covalent protein binding in human K562 cells at 10 to 100 uM in presence of remodelin by rhodamine azide based fluorescence analysis; format: functional, cell-based; settings: dose 10-100 µM; outline: as §1

## C#CCN(N=C1CCCC1)c1nc(-c2ccc(Cl)cc2)cs1
[1]
  Activity: Dose-dependent effect

## CC(=O)SCCNC(=O)CCNC(=O)[C@H](O)C(C)(C)COP(=O)(O)OP(=O)(O)OC[C@H]1O[C@@H](n2cnc3c(N)ncnc32)[C@H](O)[C@@H]1OP(=O)(O)O
[2]
  Activity: Active
[3]
  Activity: Active

## Nc1ncnc2c1ncn2[C@@H]1O[C@H](COP(=O)(O)OP(=O)(O)OP(=O)(O)O)[C@@H](O)[C@H]1O
[2]
  Activity: Active

## N#Cc1ccc(-c2csc(NN=C3CCCC3)n2)cc1
[4]
  Activity: Active
[2]
  Activity: inactive
[3]
  Activity: inactive
[5]
  inhibition: inactive
[6]
  inhibition: inactive
[7]
  inhibition: inactive
[8]
  inhibition: inactive
[9]
  Stabilty: Stable
[10]
  Stabilty: Unstable
[11]
  Stabilty: Unstable
[12]
  Activity: Not Active
[13]
  Activity: Not Active
[14]
  Activity: Not Active
[15]
  Activity: Not Active
[16]
  Activity: Active
[17]
  inhibition: inactive
[18]
  inhibition: inactive
[19]
  Activity: inactive

## C#CCNC(=O)c1ccc(-c2csc(NN=C3CCCC3)n2)cc1
[10]
  Stabilty: Unstable
[1]
  Activity: Dose-dependent effect
[20]
  Activity: inactive
